Like-named read-outs stand apart in the source and are kept apart here. Non-standard residues stand in square brackets, D forms with d. Residues, ends and D or L forms follow the SMILES beside them. *: point of attachment. X1 = COC1=CC(=O)N(C(=O)[C@@H](O*)C(C)C)[C@H]1Cc1ccccc1; NMe2Val = CC(C)[C@@H](C(=O)*)N(C)C; NMeV = CN[C@H](C(=O)O)C(C)C; Cbz = O=C(OCc1ccccc1)*; NHtBu = CC(C)(C)N*
Assays:
[1] = test system: CCRF-CEM leukemia cells; test: cells; type: cell-based, human; conditions: for -fold difference in IC50 (+ BCPP versus − BCPP) / IC50: 24 h; for IC50: read-out: IC50 − BCPP
[2] = test system: Burkitt lymphoma CA46 cells; test: Inhibition of growth of CA46 cells; type: cell-based, human
Summary of the method: (§1)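 Suspension lines were grown in RPMI 1640 with 5% fetal bovine serum (10% for CA46) at 37°C in humidified 5% CO₂. Test compound was added in DMSO (0.1% final) at varying concentrations. Growth was measured as cell number with a particle counter, and the IC₅₀ was derived from it.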

[3] = biological target: purified bovine brain tubulin (Bos taurus, UniProt P81947+Q6B856); test: Inhibition of tubulin assembly; type: biochemical
[4] = test system: P-glycoprotein; conditions: ref Aherne et al., 1996; cited from earlier work
[5] = test system: NCI/ADR-RES; conditions: multidrug resistant, P-glycoprotein expressing
[6] = test system: CCRF-CEM cells; test: Inhibition of cell growth, CCRF-CEM cells; type: cell-based, human; conditions: mean ± S.D.
Summary of the method: as §1

[7] = test system: CA46, K-562, MOLT-4, and RPMI-8226
[8] = test system: SR, CCRF-CEM, and HL-60 (TB)
[9] = test system: MDA-MB-435 line
[10] = test system: K-562 cells; test: [^3H]Tasidotin uptake and metabolism, K-562 cells; type: in vitro ADME, human; conditions: 0.1 μM [^3H]tasidotin, 16 h
Summary of the method: (§2)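 Log-phase cells at ~10⁶ cells/ml were given 0.1 μM [³H]test compound for 16 h (CA46 also 5 min). Cells were centrifuged, washed twice in PBS pH 7.2 and sonicated in water. Extracts were boiled 5 min, clarified, and precipitated with 3 volumes of ethanol. Radiolabel and protein were measured in supernatants and pellets. Supernatants in 0.1% TFA were run on C18 HPLC (10–60% acetonitrile, 10 min, 40°C) with in-line radioactivity detection and peak areas. Pellet label was taken as protein-incorporated proline.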

[11] = test system: SR cells; test: Inhibition of cell growth, SR cells; type: cell-based, human; conditions: mean ± S.D.
Summary of the method: as §1

[12] = test system: RPMI-8226 cells; test: Inhibition of cell growth, RPMI-8226 cells; type: cell-based, human; conditions: mean ± S.D.
Summary of the method: as §1

[13] = test system: RPMI-8226 cells; test: [^3H]Tasidotin uptake and metabolism, RPMI-8226 cells; type: in vitro ADME, human; conditions: 0.1 μM [^3H]tasidotin, 16 h
Summary of the method: as §2

[14] = test system: CCRF-CEM cells; test: [^3H]Tasidotin uptake and metabolism, CCRF-CEM cells; type: in vitro ADME, human; conditions: 0.1 μM [^3H]tasidotin, 16 h
Summary of the method: as §2

[15] = test system: HL-60 (TB) cells
[16] = test system: HS 578-T line
[17] = test system: MOLT-4 cells; test: Inhibition of cell growth, MOLT-4 cells; type: cell-based, human; conditions: mean ± S.D.
Summary of the method: as §1

[18] = test system: HL-60 (TB) cells; remark: listed apart in the source
[19] = test system: MOLT-4 cells; test: [^3H]Tasidotin uptake and metabolism, MOLT-4 cells; type: in vitro ADME, human; conditions: 0.1 μM [^3H]tasidotin, 16 h
Summary of the method: as §2

[20] = test system: SR cells; test: [^3H]Tasidotin uptake and metabolism, SR cells; type: in vitro ADME, human; conditions: 0.1 μM [^3H]tasidotin, 16 h
Summary of the method: as §2

[21] = test system: CA46 Burkitt lymphoma cells; test: [^3H]Tasidotin uptake and metabolism, CA46 cells; type: in vitro ADME, human; conditions: 0.1 μM [^3H]tasidotin
[22] = test system: SR, CCRF-CEM, and HL-60 (TB); remark: listed apart in the source
[23] = test system: CA46, K-562, MOLT-4, and RPMI-8226; conditions: less sensitive cell lines, 0.1 μM [^3H]tasidotin, 16 h
[24] = test system: K-562 cells; test: Inhibition of cell growth, K-562 cells; type: cell-based, human; conditions: mean ± S.D.
Summary of the method: as §1

[25] = read-out: IC50 Growth of CA46 Cells, 48-h incubation at 37°C, increase in cell number
[26] = 16 h, % of supernatant radiolabel

purified bovine brain tubulin, sequence (P81947 whole entry): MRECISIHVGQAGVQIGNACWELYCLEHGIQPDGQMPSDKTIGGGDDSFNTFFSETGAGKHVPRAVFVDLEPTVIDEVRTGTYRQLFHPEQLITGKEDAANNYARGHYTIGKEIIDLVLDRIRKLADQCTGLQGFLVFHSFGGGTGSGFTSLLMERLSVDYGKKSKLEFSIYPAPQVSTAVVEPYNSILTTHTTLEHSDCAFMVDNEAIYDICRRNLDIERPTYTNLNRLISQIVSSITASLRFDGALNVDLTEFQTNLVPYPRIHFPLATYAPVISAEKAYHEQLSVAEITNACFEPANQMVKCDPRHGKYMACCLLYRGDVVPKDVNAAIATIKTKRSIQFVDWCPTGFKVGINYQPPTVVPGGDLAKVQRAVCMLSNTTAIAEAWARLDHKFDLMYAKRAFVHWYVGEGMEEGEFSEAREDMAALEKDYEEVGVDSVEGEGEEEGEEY
purified bovine brain tubulin, sequence (Q6B856 whole entry): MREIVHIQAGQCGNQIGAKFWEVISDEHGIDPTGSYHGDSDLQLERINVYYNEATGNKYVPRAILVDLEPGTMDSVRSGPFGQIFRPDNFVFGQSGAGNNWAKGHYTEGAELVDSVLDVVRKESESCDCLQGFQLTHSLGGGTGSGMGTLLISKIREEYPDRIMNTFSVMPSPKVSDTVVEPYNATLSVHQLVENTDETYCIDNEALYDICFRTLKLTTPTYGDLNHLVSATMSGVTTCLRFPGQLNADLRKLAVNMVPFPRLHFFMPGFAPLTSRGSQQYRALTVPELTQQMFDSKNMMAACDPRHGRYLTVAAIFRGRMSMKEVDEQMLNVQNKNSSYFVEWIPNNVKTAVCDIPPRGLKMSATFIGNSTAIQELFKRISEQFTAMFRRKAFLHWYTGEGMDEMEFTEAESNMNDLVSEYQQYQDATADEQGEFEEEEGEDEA

SMILES: O=C[C@@H]1CCCN1C(=O)[C@@H]1CCCN1C(=O)OCc1ccccc1 [BCPP, N-benzyloxycarbonylprolylprolinal] (Cbz-Pro-Pro-aldehyde)
- Effect of BCPP itself on the growth of the cells ([1]; CCRF-CEM cells, 12.5 μM BCPP): negligible effects

SMILES: COc1ccc(/C=C\c2cc(OC)c(OC)c(OC)c2)cc1O [Combretastatin A-4]
- Effect of BCPP on the inhibition of CCRF-CEM cell growth by the drug ([1]; CCRF-CEM cells, 12.5 μM BCPP): no effect
- -fold difference in IC50 (+ BCPP versus − BCPP) ([1]; CCRF-CEM cells, 12.5 μM BCPP): 0.8 -fold
- IC50 ([1]; Homo sapiens, CCRF-CEM): 2.3 ± 0.3 nM

SMILES: CC[C@H](C)[C@@H]([C@@H](CC(=O)N1CCC[C@H]1[C@H](OC)[C@@H](C)C(=O)N[C@@H](Cc1ccccc1)c1nccs1)OC)N(C)C(=O)[C@@H](NC(=O)[C@H](C(C)C)N(C)C)C(C)C [Dolastatin 10, reference compound]
- IC50 [2, 25]: 0.03 nM
- IC50 [3]: 0.8 ± 0.1 µM

SMILES: COC1=CC(=O)N(C(=O)[C@@H](OC(=O)[C@@H]2CCCN2C(=O)[C@@H]2CCCN2C(=O)[C@H](C(C)C)N(C)C(=O)[C@@H](NC(=O)[C@H](C(C)C)N(C)C)C(C)C)C(C)C)[C@H]1Cc1ccccc1 [Dolastatin 15, reference compound] (NMe2Val-V[NMeV]PP-X1)
- IC50 [2, 25]: 3 nM
- IC50 [3]: 5.6 ± 0.9 µM
- P-glycoprotein substrate [4]: P-glycoprotein substrate

SMILES: CN(Cc1cnc2nc(N)nc(N)c2n1)c1ccc(C(=O)N[C@@H](CCC(=O)O)C(=O)O)cc1 [Methotrexate]
- Effect of BCPP on the inhibition of CCRF-CEM cell growth by the drug ([1]; CCRF-CEM cells, 12.5 μM BCPP): no effect
- -fold difference in IC50 (+ BCPP versus − BCPP) ([1]; CCRF-CEM cells, 12.5 μM BCPP): 1.1 -fold
- IC50 ([1]; Homo sapiens, CCRF-CEM): 7.3 ± 0.8 nM

SMILES: CC(C)[C@H](NC(=O)[C@H](C(C)C)N(C)C)C(=O)N(C)[C@H](C(=O)N1CCC[C@H]1C(=O)N1CCC[C@H]1C(=O)NC(C)(C)C)C(C)C [Tasidotin] (NMe2Val-V[NMeV]PP-NHtBu)
- IC50 [5]: > 1000 nM
- IC50 [6]: 30 ± 7 nM
- IC50 [7]: 100 to 300 nM
- Intracellular P5 [8]: 5.2-7.7 fmol/μg cell protein
- Share of total uptake as P5, average [8]: 29%
- Share of total uptake as proline, average [8]: 71%
- IC50 [9]: 4 nM
- Free Proline in Supernatant [10]: 4.2 fmol / μg cell protein
- Proline from Pellets [10]: 9.0 fmol / μg cell protein
- Total Proline in Supernatant (All Forms) [10]: 42 ± 9%
- Total Tasidotin-Derived Proline (Total Tasidotin Uptake) [10]: 15.5 ± 2 fmol / μg cell protein
- Free Proline in Supernatant ([10]; % of supernatant radiolabel): 64%
- Proline in P5 in Supernatant ([10]; % of supernatant radiolabel): 36 ± 6%
- IC50 [11]: 20 ± 1 nM
- IC50 [12]: 300 ± 20 nM
- Free Proline in Supernatant [13]: 1.6 fmol / μg cell protein
- Proline from Pellets [13]: 5.8 fmol / μg cell protein
- Total Proline in Supernatant (All Forms) [13]: 31 ± 5%
- Total Tasidotin-Derived Proline (Total Tasidotin Uptake) [13]: 8.4 ± 3 fmol / μg cell protein
- Free Proline in Supernatant ([13]; % of supernatant radiolabel): 61%
- Proline in P5 in Supernatant ([13]; % of supernatant radiolabel): 39 ± 5%
- Free Proline in Supernatant [14]: 11.5 fmol / μg cell protein
- Total Proline in Supernatant (All Forms) [14]: 52 ± 4%
- Total Tasidotin-Derived Proline (Total Tasidotin Uptake) [14]: 24 ± 9 fmol / μg cell protein
- Free Proline in Supernatant ([14]; % of supernatant radiolabel): 48%
- Proline in P5 in Supernatant ([14]; % of supernatant radiolabel): 62 ± 10%
- IC50 [15]: 36 ± 6 nM
- IC50 [16]: 200 nM
- IC50 [17]: 230 ± 30 nM
- Proline from Pellets [18]: 12.4 fmol / μg cell protein
- Total Proline in Supernatant (All Forms) [18]: 54 ± 10%
- Total Tasidotin-Derived Proline (Total Tasidotin Uptake) [18]: 27 ± 3 fmol / μg cell protein
- Free Proline in Supernatant [19]: 3.5 fmol / μg cell protein
- Proline from Pellets [19]: 7.0 fmol / μg cell protein
- Total Proline in Supernatant (All Forms) [19]: 46 ± 7%
- Total Tasidotin-Derived Proline (Total Tasidotin Uptake) [19]: 13 ± 3 fmol / μg cell protein
- Free Proline in Supernatant ([19]; % of supernatant radiolabel): 59%
- Proline in P5 in Supernatant ([19]; % of supernatant radiolabel): 41 ± 9%
- IC50 ([2]; CA46 cells (Table 2), mean ± S.D.): 100 ± 5 nM
- IC50 [2, 25]: 100 ± 5 nM
- Free Proline in Supernatant [20]: 5.0 fmol / μg cell protein
- Proline from Pellets [20]: 9.8 fmol / μg cell protein
- Total Proline in Supernatant (All Forms) [20]: 51 ± 9%
- Total Tasidotin-Derived Proline (Total Tasidotin Uptake) [20]: 20 ± 5 fmol / μg cell protein
- Free Proline in Supernatant ([20]; % of supernatant radiolabel): 49%
- Proline in P5 in Supernatant ([20]; % of supernatant radiolabel): 51 ± 7%
- Soluble intracellular radiolabel remaining as tasidotin ([21]; 5 min): Approximately 48%
- Soluble intracellular radiolabel with the mobility of P5 ([21]; 5 min): approximately 17%
- Soluble radiolabel that had undergone further metabolism (unbound proline peak) ([21]; 5 min): approximately 35%
- Free Proline in Supernatant ([21]; 16 h): 2.8 fmol / μg cell protein
- Proline from Pellets ([21]; 16 h): 7.1 fmol / μg cell protein
- Total Proline in Supernatant (All Forms) ([21]; 16 h): 41 ± 1%
- Total Tasidotin-Derived Proline (Total Tasidotin Uptake) ([21]; 16 h): 12 ± 0.6 fmol / μg cell protein
- Free Proline in Supernatant [21, 26]: 58%
- Proline in P5 in Supernatant [21, 26]: 42 ± 10%
- Radiolabel in the unbound proline peak ([21]; 96 h): approximately 38%
- Radiolabel remaining as tasidotin ([21]; 96 h): approximately 6%
- Total radiolabel with the mobility of P5 ([21]; 96 h): approximately 56%
- -fold difference in IC50 (+ BCPP versus − BCPP) ([1]; CCRF-CEM cells, 12.5 μM BCPP): 30 -fold
- IC50 ([1]; CCRF-CEM cells, without BCPP, cell number): 40 ± 10 nM
- IC50 [22]: 20 to 36 nM
- Share of total uptake as P5, average [23]: 16%
- Share of total uptake as proline, average [23]: 84%
- Total uptake, average [23]: 12 fmol/μg of cell protein
- IC50 [3]: 10 ± 0.4 µM
- Fold less active as inhibitor of tubulin assembly than dolastatin 10 ([3]; ratio of tubulin assembly IC50 values): more than 12 -fold
- IC50 [24]: 230 ± 30 nM

From paper PMC2635573 (Molecular pharmacology, 2008)
